Experimental data of several laboratories.
Lines come from different studies, so protocols differ.
Read-out: cell growth or viability

| SMILES | cell line | assay | setting | endpoint | result |
| --- | --- | --- | --- | --- | --- |
| CC(C)(C)CNc1nc(-c2cccs2)nc(Cl)c1-c1c(F)cc(C#N)cc1F | HEK293 | resazurin | 48 h | CC50 | > 50 µM |
| CCOc1cc(C=NNC(N)=S)ccc1OC(=O)CN1C(=O)CSC1=O | HEK293 | MTT | 40 µg/mL, 24 h | viability | > 70% |
| Nc1ccn([C@@H]2O[C@H](CO)[C@@H](O)C2(F)F)c(=O)n1 | HEK293 | MTT | 0.625 µg/mL, 24 h | viability | 83.8% |
| Cc1ccc(S(=O)(=O)NNc2ccc([N+](=O)[O-])cc2[N+](=O)[O-])cc1 | HEK293 | MTT | 62.5 µg/mL | viability | 82.7% |
| NC(=S)NN=Cc1ccc(OC(=O)CN2C(=O)CSC2=O)c(Cl)c1 | HEK293 | MTT | 50 µg/mL, 24 h | viability | > 70% |
| C#Cc1cc(F)c(-c2c(Cl)nc(-c3cccs3)nc2NCC2(C)N=N2)c(F)c1 | HEK293 | resazurin | 48 h | CC50 | > 20 µM |
| CCOC(=O)C1=C(CN2CCC[C@@H]2C(=O)Nc2ccc(B(O)O)cc2)NC(c2nccs2)=N[C@H]1c1ccc(F)cc1Br | HePAD38 | CCK-8 | 6 days | CC50 | 26.5 µM |
| CCOC(=O)c1cnc2c([N+](=O)[O-])cc(C(F)(F)F)cc2c1NCc1ccc(C(F)(F)F)cc1 | HEK293 | resazurin | 72 h | CC50 | ~9 µM |
| CCOC(=O)C1=C(CN2CCC[C@@H]2C(=O)Nc2cccc(B(O)O)c2)NC(c2nccs2)=N[C@H]1c1ccc(F)cc1Br | HePAD38 | CCK-8 | 6 days | CC50 | 18.4 µM |
| CC(C)[C@@H](C)Nc1nc(-c2cccs2)nc(Cl)c1-c1c(F)cc([N+](=O)[O-])cc1F | HEK293 | resazurin | 48 h | CC50 | 20.2 µM |
